Screening results as filed in PubChem.
A selection: hits, their analogues and other compounds. The true share with any hit is near 1.7%.
HNF4A DNA FP: change in binding of human HNF4 alpha to DNA | P41235 | HNF4a-FITC DNA binding, fluorescence polarization, 1 h | activity change, % at 10 µM | 0.3% of 360,000 active; in the data active means activity change above about 30%, passing the limit was not always enough
TPT1 inh: blocks Candida albicans tRNA 2'-phosphotransferase; recombinant caTPT1, FP RNA substrate dephosphorylation; inhibition, % at 5 µM; 0.81% of 300,000 active;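 active means inhibition above the mean of all tested compounds plus 3 SD, set per screening campaign, cut at about 24% in these data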
NR1D1 modulator: modulators of human Rev-erb alpha DNA binding. P20393. Rev-erbα–FITC-DNA binding, fluorescence polarization, 90 min. activity, % at 10 µM. 0.79% of 370,000 active. AID 1259318;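 active means activity above about 14%, limit read from the data; passing the limit was not always enough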
Target sequence (P20393 whole entry, looked up): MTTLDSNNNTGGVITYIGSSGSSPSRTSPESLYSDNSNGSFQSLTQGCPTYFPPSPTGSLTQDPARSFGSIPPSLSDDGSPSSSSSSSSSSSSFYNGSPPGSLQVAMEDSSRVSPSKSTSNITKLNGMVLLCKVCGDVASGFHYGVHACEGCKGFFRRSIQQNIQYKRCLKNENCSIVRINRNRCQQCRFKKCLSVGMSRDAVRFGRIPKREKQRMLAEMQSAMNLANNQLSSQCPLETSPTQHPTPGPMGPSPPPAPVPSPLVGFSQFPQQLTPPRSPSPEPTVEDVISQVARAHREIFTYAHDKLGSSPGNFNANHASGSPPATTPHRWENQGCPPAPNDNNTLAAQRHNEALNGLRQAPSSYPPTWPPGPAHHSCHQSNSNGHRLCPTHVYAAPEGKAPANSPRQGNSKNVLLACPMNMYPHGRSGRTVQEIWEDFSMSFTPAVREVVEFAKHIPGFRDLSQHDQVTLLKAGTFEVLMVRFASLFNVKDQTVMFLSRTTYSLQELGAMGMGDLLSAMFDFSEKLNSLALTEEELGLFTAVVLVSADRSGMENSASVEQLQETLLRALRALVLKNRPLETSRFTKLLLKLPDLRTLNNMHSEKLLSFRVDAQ
CSN deneddyl inh: blocks human CSN-mediated cullin deneddylation; AID 651999; 0.38% of 360,000 active; Purified CSN, SCF-Nedd8-OG deneddylation, fluorescence polarization; inhibition, % at 12.5 µM;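 active means pattern-corrected inhibition above about 35%, with an unprinted fluorescence ratio check between 0.5 and 1.5, limit read from the data, passing the limit was not always enough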
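Test system: Human Csn5 produced in HEK293T cells | Compound: 12.5 µM single point | Times: 90 min, room temperature | Signal: Fluorescence polarization readout | Read-out basis: % inhibition of substrate cleavage by Csn5 | Controls: no-enzyme wells high, enzyme-with-substrate wells low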
Rev-erbA confirm: confirmation of modulators of human Rev-erb alpha DNA binding; activation, % at 25 µM; shares compounds with NR1D1 modulator; 61% of 3,000 active; AID 1259319; Rev-erb alpha FITC-DNA binding, fluorescence polarization, 90 min;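 active means activation at or above a set limit, or at least 3 SD above the negative control mean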
RORg counter: RORgamma DNA-binding activity, dose-response counter-screen. shares compounds with NR1D1 modulator. 8% of 910 active. purified RORgamma protein-FITC-DNA binding, fluorescence polarization. IC50, µM. AID 1259320;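 active means Compounds whose fitted half-maximal concentration for disrupting protein-DNA binding is below 10 micromolar; the record names Rev-erb in its text, so the target is in doubt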
Hits are given with their value; n = inactive; x = no result given.

SMILES	HNF4A DNA FP	TPT1 inh	NR1D1 modulator	CSN deneddyl inh	Rev-erbA confirm	others
CC(C)CN1CCC(CN2C(=S)NC[C@@H]2Cc2ccccc2)CC1	x	x	n	x	x
COc1ccc(C(=O)c2ccc(N3CCN(C(=O)c4ccc(F)cc4)CC3)c(F)c2)cc1Br	n	n	27.6	n	23.8
Cc1ccc(C2(C(F)(F)F)NC(=O)N3C(=C2C#N)Nc2ccccc23)cc1 (centres undefined)	n	n	33	n	32	RORg counter=n
N#CC(C#N)=C1C=C2C=C(N3CCCCCC3)CCC2CC1 (centres undefined)	n	x	273	n	167	RORg counter=n
CN1C(=O)c2cc(NS(=O)(=O)c3ccc(F)cc3)ccc2OC[C@H]2O[C@@H](CC(=O)NCC(F)(F)F)CC[C@@H]21	x	x	130.4	x	79.5	RORg counter=7.22
CC(=O)c1ccc(N2CCN(c3ccc4cc(S(=O)(=O)N5CCC(C)CC5)ccc4n3)CC2)cc1	n	n	35	n	45	RORg counter=n
COc1cccc(C(=O)N/N=c2/oc3ccccc3cc2C(N)=O)c1	n	n	14	n	n
Oc1ccc(N=Nc2ccccc2C(F)(F)F)c2cccnc12	n	n	23	n	n
O=C(NCC1COCCO1)C1CCN(S(=O)(=O)c2ccc(Br)s2)CC1 (centres undefined)	x	x	n	x	x
CCOC(=O)c1c(NC(=O)C2CCCN(S(=O)(=O)c3ccc(C)cc3)C2)sc2c1CCCC2 (centres undefined)	n	n	n	n	x
CCOC(=O)c1nn(-c2ccc(Cl)cc2)c2nc(CC)c(C#N)c(=O)n12	n	n	33	n	n
C[C@@H](NC(=O)C[C@H]1CC[C@H]2[C@@H](COc3ccc(NC(=O)Nc4ccccc4)cc3C(=O)N2C)O1)c1ccccc1	x	x	26.2	x	20.3
COc1ccc(-c2nc3c4ccccc4ccn3c2C=O)cc1	n	n	53	n	93	RORg counter=n
CCOc1ccc(-c2csc(NC(=O)c3cccc(N4C(=O)CCC4=O)c3)n2)cc1	n	n	24.2	n	14.3
COc1ccccc1N1CCN(Cc2cc(=O)oc3cc(C)ccc23)CC1	n	x	n	n	x
COc1ccccc1CN1CC(C(=O)NCc2nccn2C)CCC1=O (centres undefined)	n	n	20	n	n
Cc1nnc(NC(=O)c2oc3c(ccc4ccccc43)c2C)s1	n	n	38.7	n	28.5
COc1ccc(/C=N/NC(=O)Nc2cccc3nsnc23)c(OC)c1	n	n	68.1	n	23.6
CC(C)=CC([C@]12C[C@H](CO)N[C@@H]1Nc1ccccc12)S(=O)(=O)c1ccccc1 (some centres undefined)	x	x	n	x	x
COC(=O)c1c(NC(=O)C2Cc3ccccc3C(=O)O2)sc2c1CCCC2 (centres undefined)	n	n	50	n	22
CCOC(=O)c1c(NC(=O)C2CCCN(S(=O)(=O)c3ccccc3)C2)sc2c1CCCC2 (centres undefined)	n	n	24	n	103	RORg counter=n
C=CCSc1nc(-c2ccc3c(c2)OCO3)cc(C(F)(F)F)c1C#N	n	n	25	n	20
COc1ccc2oc(=O)c(-c3cn4ccc(C)cc4n3)cc2c1	n	n	76	n	n
CCOC(=O)c1ccc(-c2ccc3oc(-c4ccsc4)cc(=O)c3c2)cc1F	n	x	57.7	n	n
CC(=O)Nc1sc(C)c(C)c1C(=O)OCC(=O)NCc1ccc(Cl)cc1	n	x	23.9	n	n
SMILES	HNF4A DNA FP	TPT1 inh	NR1D1 modulator	CSN deneddyl inh	Rev-erbA confirm	others
COc1ccc(CCNC(=O)N2c3ccccc3Sc3ccccc32)cc1	n	n	n	n	x
CCC(CC)C1=NN2C(=N)/C(=C\c3cc(C)n(-c4cccc(C)c4)c3C)C(=O)N=C2S1	n	n	32.0	n	n
CCc1cc2ccc(OC)cc2nc1SCC(=O)Nc1cc(C)on1	n	n	75	n	57	RORg counter=n
CC[C@H](NC(=O)[C@@H](Cc1ccccc1)NC(=O)[C@H]1O[C@@H](n2cnc3c(=O)[nH]c(N)nc32)[C@H](O)[C@@H]1O)c1ccccc1	x	x	n	x	x
CCc1cc2c(C)ccc(C)c2nc1SCC(=O)Nc1cc(C)on1	n	n	24	n	n
Cc1cc(O)cc(=O)n1-c1ccc(Cl)c(C(F)(F)F)c1	x	x	n	x	x
O=C(O)c1ccc(C=NNC(=O)c2cc(-c3ccc(Cl)cc3)n[nH]2)cc1	x	x	n	x	x
COc1ccc(-c2nnc(SCC(=O)NN=C/C=C\c3ccco3)n2-c2ccc(OC)cc2)cc1	x	x	n	x	x
N#Cc1c(NC(=O)CSc2nnc(-c3ccco3)n2-c2ccccc2)sc2c1CCC2	n	n	n	n	x
NS(=O)(=O)c1ccc(NC(=O)CSc2nnc(-c3cccs3)o2)cc1	x	x	n	x	x
COC(=O)c1cc2c(c3c4cc(C)ccc4n(S(=O)(=O)c4ccc(C)cc4)c13)C(=O)N(Cc1ccc(C(F)(F)F)cc1)C2	x	x	n	x	x
O=C(CCc1ccccc1)NNc1cc(N2CCCCC2)nc(N2CCCCC2)n1	n	n	n	n	x
CCCCNC(=O)c1cnc(Cc2c[nH]c3ccccc23)c(I)c1	n	x	n	n	x
COc1cc(OC)cc(-c2c(-c3cccs3)c3cc(-c4ccc(N(C)C)nc4)ccc3n2C)c1	n	x	24.1	n	n
CCOC(=O)C1=CCC(c2ccc([N+](=O)[O-])cc2)N(S(=O)(=O)c2ccc(C)cc2)C1 (centres undefined)	x	x	n	x	x
CCOc1ccc2cc(C#N)c(SCC(=O)N3CCOCC3)nc2c1	n	n	n	n	x
Cc1ccc(NC(=O)CN2C(=O)S/C(=C\c3ccc(-c4cccc(C(=O)O)c4C)o3)C2=O)cc1	x	n	x	x	x
CCCC(=O)Nc1ccc(-c2nc3cc(C)c(C)cc3o2)c(O)c1	n	n	17.1	n	n
CCOC(=O)c1c(NC(=O)CSc2nc(C)cc(C)c2C#N)sc(C(C)=O)c1C	n	n	35	n	17
O=C(N/N=C/c1cccc2ccccc12)c1cc2ccccc2o1	n	x	n	n	x
CC(C)(C)OC(=O)NCc1cc(F)ccc1/C=C/S(=O)(=O)NCc1ccc(F)cc1	x	x	n	x	x
Cc1ccc(-c2nc(Nc3cccc(O)c3)c3ccccc3n2)cc1	n	n	n	n	x
O=C(O)COc1ccc(NC(=O)c2ccc3c(c2)C(=O)N(C2CCCCC2)C3=O)cc1	n	n	n	n	x
O=S(=O)(c1ccc2nc(N3CCN(c4ccccc4)CC3)ccc2c1)N1CCCCC1	n	n	83	n	56	RORg counter=n
CCN(CC)C(=O)CSc1nnc(-c2ccccn2)n1C	x	x	n	x	x
SMILES	HNF4A DNA FP	TPT1 inh	NR1D1 modulator	CSN deneddyl inh	Rev-erbA confirm	others
O=C(OC12CCCN(C1)/C(=C/c1cccc(Cl)c1)C2)C1CCCC1 (centres undefined)	x	x	n	x	x
Cc1cc2cc(C#N)c(SCC(=O)Nc3nonc3C)nc2cc1C	n	n	20.4	n	33.3	RORg counter=n
COc1cc(C(C)=O)ccc1Oc1ncnc2c1cnn2-c1ccc(F)cc1	n	n	25	n	n
Cc1cc(NC(=O)CSc2nc(-c3ccccc3)nc3c2c(=O)n(C)c(=O)n3C)no1	n	n	n	n	x
CCOC(=O)c1c(NC(=O)CSc2nc3ccccc3c(=O)n2-c2ccccc2)sc(C(C)=O)c1C	n	n	140	n	n
COc1ccccc1OC(C)C(=O)Nc1nc(-c2ccc(S(=O)(=O)N3CCOCC3)cc2)cs1 (centres undefined)	n	n	n	n	x
